Screening data as filed in PubChem BioAssay.
ANO1 activ: activates or potentiates the mouse TMEM16A chloride channel; hit rate 0.3% among 340,000; HEK293 TMEM16A/YFP-H148Q/I152L, iodide quench fluorescence; active compounds read low; Q8BHY3; AID 623877; B-score at 10 µM;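 active = fluorescence-ratio B-score plate-corrected deviation score at least 3 library SD below zero, with starting fluorescence score within 5 deviations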;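 also: channel opened by trigger with iodide after compound preincubation; score built on the fluorescence ratio of max minus min over baseline; more negative score means more quench and so TMEM16A activation or potentiation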
TAAR1 antagonist: antagonists of human TAAR1 | Q96RJ0 | CHO RD-HGA16 TAAR1, Fluo-8 calcium fluorescence, antagonist | inhibition, % at 3 µM | hit rate 1.5% among 360,000 | AID 624466;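 active = inhibition above a per-plate cutoff, the mean inhibition of test compounds on that plate plus 3 SD, cut at about 49% in these data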;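 also: 0% = DMSO plus EC80 beta-PEA response and 100% = DMSO alone without agonist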
Target sequence (Q96RJ0 whole entry, looked up): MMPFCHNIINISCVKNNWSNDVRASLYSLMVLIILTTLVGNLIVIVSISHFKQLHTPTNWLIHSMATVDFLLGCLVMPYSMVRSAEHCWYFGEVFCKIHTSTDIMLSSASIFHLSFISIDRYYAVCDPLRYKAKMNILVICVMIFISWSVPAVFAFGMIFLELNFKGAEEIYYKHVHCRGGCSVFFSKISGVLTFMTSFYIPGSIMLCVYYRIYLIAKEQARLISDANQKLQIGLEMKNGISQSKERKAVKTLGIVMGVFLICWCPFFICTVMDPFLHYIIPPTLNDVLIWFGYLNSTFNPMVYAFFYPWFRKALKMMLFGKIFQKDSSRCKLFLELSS
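Material: RD-HGA16 CHO cells with stable hTAAR1 and Gα16; Dosing: single nominal final test compound concentration of 3 µM; Schedule: seeding 17-24 h prior, 75-min 37 °C, 30-min RT dye loading; Detection: kinetic Fluo-8 calcium fluorescence measurement; Measure: % inhibition from peak post-agonist over basal fluorescence ratio; Benchmarks: vehicle and agonist controls.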
TAAR1 agonist: agonists of human TAAR1. Q96RJ0. CHO RD-HGA16 TAAR1, Fluo-8 calcium fluorescence; vehicle wells 0%, saturating PEA agonist 100%. activation, % at 3 µM. hit rate 0.99% among 360,000;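 active = activation above the mean activation of all test compounds in the run plus 3 SD, cut at about 38% in these data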
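Repeats: no replicates (n 1) | Material: CHO-derived RD-HGA16 cells with stable Gα16 and human TAAR1 | Technique: Kinetic Fluo-8 calcium fluorescence | Schedule: 17-24 h seeding, 75 min 37 °C dye, 30 min RT | Evaluation: % activation from peak over basal fluorescence ratio, DMSO-to-PEA scaled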
CRFBP-R2 block: blocks CRF-induced signaling of the CRF-BP/CRF-R2 complex. HEK293 CRF-R2/CRF-BP, CRF-induced calcium fluorescence. inhibition, % at 11.8 µM. hit rate 0.59% among 350,000;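 active = inhibition of the ligand-induced calcium signal above about 50% at the single tested concentration, limit read from the data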
ANO1 block: mouse TMEM16A channel inhibition, primary screen; HEK293 TMEM16A/YFP iodide influx fluorescence, ionomycin; hit rate 1.2% among 310,000; normalized B-score (activity score, 25-100; higher = stronger inhibition) at 10 µM; Q8BHY3; AID 588511;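 active = ratio plate-corrected score three or more library SD toward inhibition, starting fluorescence score within five deviations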;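 also: score derived from kinetic fluorescence span divided by baseline fluorescence per well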
CRFBP-R2 agonist: agonists of human CRF-binding protein/CRF-R2 receptor complex. activation, % at 13.2 µM. HEK293 CRF-R2/CRF-BP, calcium dye fluorescence (FLIPR); percent of saturating CRF peptide response. hit rate 0.46% among 350,000;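 active = activation of at least 50%, plus an integration ratio under a set limit after plate pattern correction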;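 also: plate controls were neutral control wells without compound for no effect and CRF at EC100 for full effect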
TAAR1 ag confirm: human TAAR1 agonism, confirmed; shares compounds with TAAR1 agonist; CHO RD-HGA16 TAAR1, Fluo-8 calcium fluorescence; scaled: DMSO 0%, maximal phenethylamine 100%; activation, % at 3 µM; hit rate 82% among 2,400; AID 651783;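 active = activation above a cutoff set at the run's mean compound activation plus 3 SD, cut at about 39% in these data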
Ga16 ag counter: nonselective agonist in parental cells, TAAR1 agonist counter-screen; shares compounds with TAAR1 agonist; CHO-Ga16 parental, Fluo-8 calcium fluorescence; normalized to maximal ATP response, DMSO zero; activation, % at 3 µM; hit rate 50% among 2,400; AID 651787;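 active = activation above the run cutoff, the mean activation over all tested wells plus 3 SD, cut at about 12% in these data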;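 also: 0% = DMSO wells and 100% = maximal ATP response on the peak over basal ratio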
TAAR1 desens: human TAAR1 agonist that also desensitizes the receptor; shares compounds with TAAR1 agonist; CHO RD-HGA16 hTAAR1, Fluo-8 calcium, beta-PEA response inhibition; inhibition, % at 3 µM; hit rate 46% among 2,400; AID 651951;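 active = inhibition above the run cutoff, the mean inhibition of all test compounds plus 3 SD, cut at about 49% in these data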;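 also: beta-PEA stimulus applied at its EC80; loss of beta-PEA calcium signal after compound pretreatment read as receptor desensitization; 0% = DMSO with beta-PEA at EC80 and 100% = DMSO alone without agonist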
Ga16 nonsel ant: nonselective Ga16 antagonist in TAAR1 agonist counter-screen. shares compounds with TAAR1 agonist. CHO-Ga16 ATP-induced calcium, Fluo-8 fluorescence. inhibition, % at 3 µM. hit rate 39% among 2,400. AID 651952;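 active = inhibition above the plate's mean compound inhibition plus 3 SD, computed per plate, cut at about 22% in these data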;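 also: 0% = EC80 ATP with DMSO and 100% = DMSO wells without ATP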
Active calls of the source: *. Only some compounds are listed: those with a hit (about 3.9% of all), similar ones and a draw of the others.

Screening CCS(=O)(=O)c1cc([N+](=O)[O-])c(Sc2ccccc2NC(C)=O)s1 returned ANO1 activ inactive, TAAR1 antagonist -36, TAAR1 agonist 5, CRFBP-R2 block -3, ANO1 block inactive and CRFBP-R2 agonist -1.
For CN1C(=O)C2CN(CCc3ccccc3)CNC2N(C)C1=O (stereo unspecified) the results were ANO1 activ inactive, CRFBP-R2 block 4, ANO1 block inactive, CRFBP-R2 agonist 0, Ga16 ag counter 0 and Ga16 nonsel ant -3.
Screening CC(C)c1ccc(OCC(=O)NNC(=S)NC(=O)c2ccco2)c(Br)c1 returned ANO1 activ inactive, TAAR1 antagonist 7, TAAR1 agonist 44*, CRFBP-R2 block -34, ANO1 block inactive, CRFBP-R2 agonist 48, TAAR1 ag confirm 81*, Ga16 ag counter 59*, TAAR1 desens 70* and Ga16 nonsel ant 51*.
Screening CCOC(=O)c1sc2c(c1C)C(c1cccs1)C1=C(CCCC1=O)N2 (stereo unspecified) returned ANO1 activ inactive, TAAR1 antagonist 45, TAAR1 agonist 68*, CRFBP-R2 block -73, ANO1 block inactive, CRFBP-R2 agonist 9, TAAR1 ag confirm 46*, Ga16 ag counter 16*, TAAR1 desens 25 and Ga16 nonsel ant 15.
Cc1nc(CSc2nsc(/C=C/N(C)C)c2C#N)cs1 was read as ANO1 activ inactive, TAAR1 antagonist 10, TAAR1 agonist 5, CRFBP-R2 block -12 and CRFBP-R2 agonist 2.
Screening CC(C)Sc1cc(N2CCOCC2)nc(-c2ccc(Cl)cc2)n1 returned ANO1 activ inactive, TAAR1 antagonist -21, TAAR1 agonist 13, CRFBP-R2 block -19, ANO1 block inactive and CRFBP-R2 agonist 2.
For C=CCNC(=S)N/N=C1\CCS(=O)(=O)c2ccccc21 the results were ANO1 activ inactive, TAAR1 antagonist 2, TAAR1 agonist 1, CRFBP-R2 block 3, ANO1 block inactive and CRFBP-R2 agonist 1.
Screening Cn1nc(C(F)(F)F)c2cc(C(=O)Nc3ccc(C(F)(F)F)cc3)sc21 returned ANO1 activ inactive, TAAR1 antagonist 5, TAAR1 agonist 20, CRFBP-R2 block 7, ANO1 block inactive and CRFBP-R2 agonist 1.
For CC(Cc1cccs1)NC(=O)Nc1ccc(F)cc1 (stereo unspecified) the results were ANO1 activ inactive, TAAR1 antagonist -3, TAAR1 agonist 49*, CRFBP-R2 block 35, ANO1 block inactive, CRFBP-R2 agonist 2, TAAR1 ag confirm 82*, Ga16 ag counter 2, TAAR1 desens 21 and Ga16 nonsel ant 1.
`O=C(Nc1cc2c(cc1C(=O)O)OCCCO2)c1ccc(F)cc1F` gave ANO1 activ inactive, TAAR1 antagonist 3, TAAR1 agonist -2, CRFBP-R2 block 6, ANO1 block inactive and CRFBP-R2 agonist 0.
For CCCCc1nnc2c(N(C)S(=O)(=O)c3ccc(C)cc3)nc3ccccc3n12 the results were ANO1 activ inactive, TAAR1 antagonist -8, TAAR1 agonist 57*, CRFBP-R2 block 2, ANO1 block inactive, CRFBP-R2 agonist 0, TAAR1 ag confirm 0, Ga16 ag counter 0, TAAR1 desens 2 and Ga16 nonsel ant 8.
For COC(=O)c1c(N)sc(C(=O)NCCc2ccccc2)c1C the results were ANO1 activ inactive, TAAR1 antagonist 74*, TAAR1 agonist 101*, CRFBP-R2 block 5, ANO1 block inactive, CRFBP-R2 agonist 0, TAAR1 ag confirm 86*, Ga16 ag counter 4, TAAR1 desens 89* and Ga16 nonsel ant 22*.
O=C(CC1C(=O)NCCN1CC1CCCCC1)NCCc1ccc(F)cc1 (stereo unspecified) was read as ANO1 activ inactive, TAAR1 antagonist -17, TAAR1 agonist 45*, CRFBP-R2 block 1, ANO1 block inactive, CRFBP-R2 agonist 0, TAAR1 ag confirm 50*, Ga16 ag counter 0, TAAR1 desens 5 and Ga16 nonsel ant 2.
For CSc1ccc(CN(C)C(=O)C(c2ccccc2)c2ccccc2)cc1 the results were ANO1 activ inactive, TAAR1 antagonist 7, TAAR1 agonist 0, CRFBP-R2 block 2, ANO1 block inactive and CRFBP-R2 agonist 5.
Screening CC(CCc1ccccc1)NC(=O)C(=O)NCCc1ccccc1 (stereo unspecified) returned ANO1 activ inactive, TAAR1 antagonist 8, TAAR1 agonist 49*, CRFBP-R2 block 13, ANO1 block inactive, CRFBP-R2 agonist -3, TAAR1 ag confirm 88*, Ga16 ag counter 21*, TAAR1 desens 36 and Ga16 nonsel ant 17.
Screening CCOc1cc(C(c2c(C)[nH][nH]c2=O)c2c(C)[nH][nH]c2=O)ccc1OS(=O)(=O)c1ccccc1 returned ANO1 activ inactive, TAAR1 antagonist 5, TAAR1 agonist 3, CRFBP-R2 block 7, ANO1 block inactive and CRFBP-R2 agonist -1.
`COC(=O)[C@@]1(Cc2ccc(F)cc2)[C@H]2c3cc(C(=O)N4CCCC4)n(CC4CC4)c3C[C@H]2CN1C(=O)c1ccccc1` gave TAAR1 antagonist 23, TAAR1 agonist 70*, TAAR1 ag confirm 76*, Ga16 ag counter 38*, TAAR1 desens 52* and Ga16 nonsel ant 32*.
Screening CC(C)CC1=NN2C(=N)/C(=C\c3coc4ccccc4c3=O)C(=O)N=C2S1 returned ANO1 activ inactive, TAAR1 antagonist 104*, TAAR1 agonist 355*, CRFBP-R2 block -287, CRFBP-R2 agonist 306*, TAAR1 ag confirm 149*, Ga16 ag counter 131*, TAAR1 desens 82* and Ga16 nonsel ant 80*.
`CCc1ccc(NC(=O)C2CCC(CNC(=O)[C@@H]3Cc4ccccc4CN3)CC2)cc1` (stereo partly specified) gave ANO1 activ inactive, TAAR1 antagonist 3, TAAR1 agonist 12, CRFBP-R2 block -6, ANO1 block inactive and CRFBP-R2 agonist 1.
